Assay outcomes deposited in PubChem by several laboratories.
Sampled rows, rich in hits. Any-hit rate of the full collection: about 2.2%.
eIF4E 4G PPI – eIF4E–eIF4G protein interaction inhibitors, primary screen, biochemical, uHTS, TR-FRET, eIF4GI fragment | Eukaryotic translation initiation factor 4E (Mus musculus) + Eukaryotic translation … | TR-FRET eIF4E-eIF4GI(517-606) binding, 2 h | inhibition, % at 21.7 µM | 220,000 compounds, 0.37% hits | AID 782, 2007;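 active = inhibition above about 30%, limit read from the data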;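 note: 0% = full FRET control wells and 100% = background wells lacking eIF4GI fragment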
14-3-3 Bad PPI – inhibitors of 14-3-3 zeta/Bad binding, primary screen, biochemical, TR-FRET, bovine 14-3-3 zeta. 14-3-3 protein zeta/delta (Bos taurus), P63103. TR-FRET 14-3-3zeta/Dy647-pBad peptide displacement, 1 h. inhibition, % at 21.7 µM. 220,000 compounds, 0.71% hits;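 active = inhibition above about 70%, limit read from the data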;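 note: 0% = full 14-3-3 plus peptide FRET controls and 100% = background without 14-3-3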
p97 ATPase inh – inhibitors of human p97 ATPase, primary screen, biochemical. inhibition, % at 8 µM. recombinant p97 ATPase, Kinase-Glo ATP luminescence, 3 h. AID 1481, 2009. Transitional endoplasmic reticulum ATPase (Homo sapiens), P55072. 220,000 compounds, 0.42% hits; in the data active = inhibition above about 15%;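 note: 0% = DMSO vehicle and 100% = wells lacking enzyme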
Calb biofilm kill – clotrimazole potentiators killing C. albicans biofilm, primary screen, 4-compound mixtures; AID 1242, 2008; inhibition, % at 7.6 µM; C. albicans biofilm persisters + clotrimazole, fluorescence viability; primary screen in compound mixtures of four per well; 120,000 compounds, 0.02% hits;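 active = inhibition above 30.3% in the primary screen of four-compound pools, then above 30% when the compound was retested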;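 note: compounds exposed to preformed 24 h biofilms for 48 h; 0% = untreated biofilm control and 100% = clotrimazole plus chlorhexidine kill blank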
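System: C. albicans CAF4-2 wild-type biofilms; Medium: RPMI/MOPS medium, pH 7.0; Reagent: Clotrimazole, 50 µg/mL; Times: biofilm formation 24 h, compound exposure 48 h, 37 °C; Detection: 2-h Alamar Blue fluorescence, 535/590 nm excitation/emission; Evaluation: percent inhibition of biofilm viability.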
Hck-Nef inh – inhibitors of Nef-activated human Hck kinase, primary screen, biochemical, Z-Lyte FRET, 384-well, Hck-YEEI; Tyrosine-protein kinase HCK (Homo sapiens), P08631; Recombinant Hck-YEEI plus Nef, Z-Lyte FRET kinase assay; inhibition, % at 20 µM; 220,000 compounds, 0.68% hits; AID 463187, 2010;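 active = Hck-Nef kinase inhibition above about 50%, limit read from the data; inactive = inhibition below that limit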;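 note: 0% = DMSO with Hck plus Nef and 100% = Hck alone without Nef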
PERK inhibitor – block of dimerizer-induced PERK translation repression, primary screen, PERK inhibitor project, CHO PERK-DD cells, SEAP luminescence, HTS. CHO PERK-DD fusion, SEAP luminescence translation reporter. inhibition, % at 5.6 µM. 220,000 compounds, 0.17% hits. AID 1416, 2008;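 active = inhibition above the mean inhibition of all tested compounds plus 3 SD, set separately per screening campaign, cut at about 2.9% in these data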;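 note: PERK kinase domain activated by AP20187 dimerizer at 100 nM; 0% = DMSO with dimerizer and 100% = rapamycin at 8.4 µM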
Starred values were filed as active, the others as inactive; x = no result given; [ ] = another dose, or the depositor's remark.

SMILES	eIF4E 4G PPI	14-3-3 Bad PPI	p97 ATPase inh	Calb biofilm kill	Hck-Nef inh	PERK inhibitor
CCCCc1nnc2c(N(C)S(=O)(=O)c3ccccc3)nc3ccccc3n12	-3	14	-6	15	1	-1
CCSC(=Nc1ccccc1)Nc1ccccc1	0	8	-2	20	-16	0
CC1(C)CC(=O)c2sc(NS(=O)(=O)c3ccccc3)nc2C1	2	2	0	3	-4	0
O=C(CNCc1ccccn1)N1CCc2ccccc2C1	-6	1	0	4	21	1
CC1CCN(CC(=O)Nc2ccccc2-c2ccccc2)CC1	-4	2	-4	7	-1	0
NC1=NC(=O)/C(=C\c2ccsc2)S1	63*	-2	4	35	37	0
CC1CC(C)CN(CC(C)(C)NS(=O)(=O)c2ccccc2)C1 (stereo not drawn)	3	77*	-1	x	1	1
COc1cccc(OC)c1C(=O)N1CCN(Cc2ccc3c(c2)OCO3)CC1	12	97*[fluorescence artefact?]	5	x	1	0
Cc1cccc(N2CSC3=C(C#N)C(c4ccc(C)o4)CC(=O)N3C2)c1 (stereo not drawn)	16	13	17*	x	80*	0
CCOC(=O)c1c(/N=C/N(C)C)sc(/C=N/Nc2ccccc2)c1-c1ccccc1	-3	23	1	-9	9	0
COC(=O)Cc1ccc2sc(-c3ccccc3)nc2c1	11	-8	-5	7	4	0
COC(C[C@H](O)[C@H](C)[C@H](O)COCc1ccccc1)OC	79*	1	x	9	10	x
Cc1ccccc1CSc1nc(C(C)(C)C)cc(=O)[nH]1	2	-9	2	15	10	2
Cc1cc(=O)oc2cc(OCC(=O)c3ccc4c(c3)NC(=O)CO4)ccc12	13	71*	4	-2	38	1
CSc1nsc(SCC(=O)Nc2ccc3c(c2)OCCO3)n1	3	0	-1	x	0	3.1*
CCOc1ccc(/C=C2/SC(=S)N(C(C(=O)O)c3ccccc3)C2=O)cc1OCC (stereo not drawn)	-3	-4	0	16	62*	2
O=C(CN1CCN(c2ccc(O)cc2)CC1)Nc1cc(S(=O)(=O)N2CCCCC2)ccc1Cl	2	-4	1	9	61*	-1
Cc1ccc(C(=O)C(C)OC(=O)c2ccccc2[N+](=O)[O-])cc1 (stereo not drawn)	-11	-2	-7	13	-7	-1
O=C(Cc1cccs1)Nc1ccc(S(=O)(=O)N2CCCC2)cc1	33*	33	0	10	35	0
Cc1sc(NC(=O)c2ccco2)c(CN2CCN(c3ccccc3)CC2)c1C	0	80*	-7	x	22	-1
O=c1cc(CN2CCCCCC2)nc2sccn12	3	-14	4	-14	20	1
O=C(c1ccncc1)N1CCN(C(=O)c2cccs2)CC1	-3	-2	-4	x	1	1
COCCCN1C(=O)/C(=C\c2ccc3c(c2)OCO3)C(C(=O)OC)=C1C	-1	-6	4	-6	5	3.2*
CCc1ccc(-n2c(SCC(=O)N3Cc4ccccc4CC3C(=O)O)nnc2-c2ccncc2)cc1 (stereo not drawn)	0	-3	4	6	-1	3.4*
O=c1[nH]c(/C=C/c2ccccc2[N+](=O)[O-])nc2ccccc12	3	71*[fluorescence artefact?]	3	0	9	1
SMILES	eIF4E 4G PPI	14-3-3 Bad PPI	p97 ATPase inh	Calb biofilm kill	Hck-Nef inh	PERK inhibitor
CC(CCc1ccccc1)N1CCN(Cc2ccccc2)CC1 (stereo not drawn)	-1	6	4	25	2	0
COCCNC(=O)c1c(N)n(-c2ccccc2)c2nc3ccccc3nc12	6	9	-8	x	33	-1
O=c1[nH][nH]c(=S)n1C1CCCCC1	44*	-3	-2	15	-161	1
C(=N\Nc1ccccc1)/c1ccc(N2CCOCC2)cc1	-3	88*[fluorescence artefact?]	-3	x	-3	-1
Cc1ccc(NC(=O)CN2C(=O)NC(Cc3ccccc3)C2=O)c(Br)c1 (stereo not drawn)	-1	-8	1	21	-9	0
CC(=O)NC(=O)Nc1sc(=S)n(C)c1C	2	12	4	x	3	1
CN=c1scc(-c2ccc([N+](=O)[O-])cc2)n1/N=C/c1ccco1	-3	-5	4	15	27	0
c1ccc(-c2nnc(CN3CCN(c4ccccc4)CC3)o2)cc1	1	-6	2	5	16	2
Cc1cc(C(=O)O)ccc1-c1ccc(/C=C2\NC(=O)N(Cc3ccccc3Cl)C2=O)o1	5	20	8	0	37	1
CCN1CCN(C(=O)c2ccccc2N(Cc2ccccc2)S(=O)(=O)c2ccc(OC)cc2)CC1	-6	-2	0	29	24	-1
CCOC(=O)c1sc(N)nc1C(C)(C)C	7	74*	-1	x	0	0
O=C(O)CSc1nnc(COc2cccc3cccnc23)n1-c1cccc(C(F)(F)F)c1	68*	-5	-1	15	4	1
Cc1cc(C)nc(SCc2nnc(SCC(N)=O)n2Cc2ccco2)n1	2	0	4	x	0	1
CCOc1ccc(C(=O)N(c2ccccn2)C2CCCCC2)cc1	-8	-1	-3	28	-15	0
COC(=O)C1=CN(CC2CCCO2)C=C(C(=O)OC)C1c1cccc(O)c1 (stereo not drawn)	-3	-9	2	11	71*	0
Oc1ccc(O)c(Cc2nc3ccccc3s2)c1	-2	3	15*	-4	10	0
COc1ccccc1-n1c(O)c(C=NCc2ccccn2)c2ccccc2c1=O	0	-10	15*	17	8	0
Cc1csc2nc(CNC(=O)CCC(=O)O)cn12	-1	36	2	x	-5	3.4*
CCCOc1ccccc1C1NC(=O)NC(C)=C1C(=O)OCCOCC (stereo not drawn)	-3	11	5	x	2	0
Cc1cccc(N=c2oc3cc(O)ccc3cc2C(N)=O)c1	-3	-20	1	x	153*	0
Cc1nnc(Nc2ccc3c(c2)OCO3)c2ccccc12	7	82*[fluorescence artefact?]	1	x	3	0
